Among the data in ChEMBL document CHEMBL2203173 (J Med Chem, 2012) are Activity values, retold here.

For data set [1], the system named is Mus musculus. Put plainly: Toxicity in BALB/c nu/nu mouse xenografted with human DMS53 cells assessed as change in reticulocyte count at 4 mg/kg, iv administered for 5 days a week measured after 21 days. Type of data set: organism-based, DMS-53. Also on record: dose 4 mg/kg, route intravenous. To be noted: in vivo, 504 h. Put shortly: (§1)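 Nude mice carrying DMS-53 xenografts (treatment from 100 mm3) received iv tail-vein doses in 30% propylene glycol/saline, 5 days/week for 21 days. Hematological indices (RBC, hemoglobin, hematocrit, reticulocytes, WBC, platelets) were then compared with vehicle controls.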

Data set [2] relates to Mus musculus. Put plainly: Toxicity in BALB/c nu/nu mouse xenografted with human DMS53 cells assessed as change in hemoglobin level at 8 mg/kg, iv administered for 5 days a week measured after 21 days. The class given is organism-based, DMS-53. Also on record: dose 8 mg/kg, route intravenous. The note with it: in vivo, 504 h. Put shortly: (§2)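 DMS-53 xenografts in nude mice; dosing started at 100 mm3 tumor volume. Agents given iv via tail vein, 5 days/week for 21 days, vehicle 30% propylene glycol/saline, vehicle-treated controls. Mice sacrificed day 21. Body and organ weights and hematological indices recorded. Spleen, kidney, liver, heart, lungs and brain were stained with H&E, Perls' and Gomori Trichrome and read by an independent veterinary pathologist.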

The subject of data set [3] is Mus musculus. Put plainly: Toxicity in BALB/c nu/nu mouse xenografted with human DMS53 cells assessed as change in RBC count at 8 mg/kg, iv administered for 5 days a week measured after 21 days. The class given is organism-based, DMS-53. More on the design: dose 8 mg/kg, route intravenous. To be noted: in vivo, 504 h.
For data set [4], the system named is Mus musculus. Put plainly: Toxicity in BALB/c nu/nu mouse xenografted with human DMS53 cells assessed as change in RBC count at 20 mg/kg, po administered for 3 times a week measured after 20 days. The note with it: in vivo, 480 h. Type of data set: organism-based, DMS-53. More on the design: dose 20 mg/kg, route oral.
The test system of data set [5] is Mus musculus. Put plainly: Toxicity in BALB/c nu/nu mouse xenografted with human DMS53 cells assessed as change in spleen weight at 20 mg/kg, po administered for 3 times a week measured after 20 days. The class given is organism-based, DMS-53. More on the design: dose 20 mg/kg, route oral. To be noted: in vivo, 480 h. Put shortly:
(§3)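 DMS-53 xenograft nude mice were gavaged 3 times/week in 30% propylene glycol/saline vehicle for 20 days and then sacrificed. Organ weights and histology of spleen, kidney, liver, heart, lungs and brain were compared with vehicle controls. n = 6-11 mice/condition.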

In data set [6] the test system is Mus musculus. Put plainly: Toxicity in BALB/c nu/nu mouse xenografted with human DMS53 cells assessed as change in lung weight at 20 mg/kg, po administered for 3 times a week measured after 20 days. The note with it: in vivo, 480 h. More on the design: dose 20 mg/kg, route oral. Type of data set: organism-based, DMS-53. Put shortly:
(§4)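 Nude mice bearing DMS-53 xenografts gavaged 3 times/week for 20 days, vehicle 30% propylene glycol/saline, vehicle controls, n = 6-11 mice/condition. Sacrifice on day 20. Organ weights and hematological indices recorded. Spleen, kidney, liver, heart, lungs and brain examined histologically, hearts stained with Gomori Trichrome for fibrosis.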

The subject of data set [7] is Mus musculus. Put plainly: Toxicity in BALB/c nu/nu mouse xenografted with human DMS53 cells assessed as change in lungs histology at 8 mg/kg, iv administered for 5 days a week measured after 21 days by hematoxylin and eosin staining method. To be noted: in vivo, 504 h. More on the design: dose 8 mg/kg, route intravenous. The class given is organism-based, DMS-53. An outline of the steps: (§5)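 Nude mice with DMS-53 xenografts dosed by tail-vein iv injection in 30% propylene glycol/saline, starting at 100 mm3 tumour volume, 5 days/week for 21 days. Spleen, kidney, liver, heart, lungs and brain were stained with H&E, Perls' (Fe loading) and Gomori Trichrome (fibrosis) by standard methods, and an independent veterinary pathologist examined them.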

Data set [8] relates to Mus musculus. Put plainly: Toxicity in BALB/c nu/nu mouse xenografted with human DMS53 cells assessed as change in lungs histology at 4 mg/kg, iv administered for 5 days a week measured after 21 days by hematoxylin and eosin staining method. Type of data set: organism-based, DMS-53. Also on record: dose 4 mg/kg, route intravenous. To be noted: in vivo, 504 h. An outline of the steps: as §2

Data set [9] concerns Mus musculus. Put plainly: Toxicity in BALB/c nu/nu mouse xenografted with human DMS53 cells assessed as change in brain histology at 4 mg/kg, iv administered for 5 days a week measured after 21 days by hematoxylin and eosin staining method. The class given is organism-based, DMS-53. More on the design: dose 4 mg/kg, route intravenous. The note with it: in vivo, 504 h. Put shortly:
as §2

For data set [10], the system named is Mus musculus. Put plainly: Toxicity in BALB/c nu/nu mouse xenografted with human DMS53 cells assessed as hepatocellular fibrosis at 4 mg/kg, iv administered for 5 days a week measured after 21 days by hematoxylin and eosin staining method. The class given is organism-based, DMS-53. Also on record: dose 4 mg/kg, route intravenous. The note with it: in vivo, 504 h. An outline of the steps:
as §5

The test system of data set [11] is Mus musculus. Put plainly: Toxicity in BALB/c nu/nu mouse xenografted with human DMS53 cells assessed as cardiac fibrosis at 8 mg/kg, iv administered for 5 days a week measured after 21 days by […]. The class given is organism-based, Heart, DMS-53. More on the design: dose 8 mg/kg, route intravenous. The note with it: in vivo, 504 h. Put shortly:
(§6)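 DMS-53 xenograft nude mice given agents iv by tail vein 5 days/week in 30% propylene glycol/saline for 21 days. At sacrifice, heart sections were stained with Gomori Trichrome to detect fibrosis. Spleen, kidney, liver, heart, lungs and brain were also stained with H&E and Perls' and examined by an independent veterinary pathologist.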

In data set [12] the test system is Mus musculus. Put plainly: Cardiotoxicity in BALB/c nu/nu mouse xenografted with human DMS53 cells at 6 mg/kg, iv administered for 5 days a week measured after 21 days. The note with it: in vivo, 504 h. More on the design: dose 6 mg/kg, route intravenous. Type of data set: toxicity, organism-based, DMS-53. An outline of the steps: as §6
In data set [13] the test system is Mus musculus. Put plainly: Toxicity in BALB/c nu/nu mouse xenografted with human DMS53 cells assessed as change in platelet count at 6 mg/kg, iv administered for 5 days a week measured after 21 days. Type of data set: organism-based, DMS-53. To be noted: in vivo, 504 h. More on the design: dose 6 mg/kg, route intravenous. Put shortly:
as §1

Data set [14] deals with Mus musculus. Put plainly: Toxicity in BALB/c nu/nu mouse xenografted with human DMS53 cells assessed as change in platelet count at 3 mg/kg, iv administered for 5 days a week measured after 21 days. The class given is organism-based, DMS-53. To be noted: in vivo, 504 h. More on the design: dose 3 mg/kg, route intravenous. An outline of the steps: as §1
The test system of data set [15] is Mus musculus. Put plainly: Toxicity in human DMS53 cells xenografted BALB/c nu/nu mouse assessed as change in organ weight at 6 mg/kg, iv administered for 5 days a week measured after 21 days. Type of data set: organism-based, DMS-53. More on the design: dose 6 mg/kg, route intravenous. The note with it: in vivo, 504 h. Put shortly: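 DMS-53 xenograft-bearing nude mice, treatment started at 100 mm3 tumour volume: iv tail-vein dosing in 30% propylene glycol/saline, 5 days/week for 21 days. Organs were weighed at sacrifice and compared with vehicle-control mice.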

Data set [16] deals with Mus musculus. Put plainly: Toxicity in BALB/c nu/nu mouse xenografted with human DMS53 cells assessed as change in body weight at 6 mg/kg, iv administered for 5 days a week measured after 21 days. The class given is organism-based, DMS-53. More on the design: dose 6 mg/kg, route intravenous. To be noted: in vivo, 504 h. An outline of the steps:
as §2

Data set [17] relates to Mus musculus. Put plainly: Toxicity in BALB/c nu/nu mouse xenografted with human DMS53 cells assessed as change in spleen weight at 7.5 mg/kg, po administered for 3 times a week measured after 20 days. Type of data set: organism-based, DMS-53. Also on record: dose 7.5 mg/kg, route oral. The note with it: in vivo, 480 h. Put shortly:
as §3

Data set [18] relates to Mus musculus. Put plainly: Toxicity in BALB/c nu/nu mouse xenografted with human DMS53 cells assessed as change in hematocrit level at 7.5 mg/kg, po administered for 3 times a week measured after 20 days. Type of data set: organism-based, DMS-53. To be noted: in vivo, 480 h. Also on record: dose 7.5 mg/kg, route oral. An outline of the steps: as §4
The subject of data set [19] is Mus musculus. Put plainly: Toxicity in BALB/c nu/nu mouse xenografted with human DMS53 cells assessed as change in RBC count at 7.5 mg/kg, po administered for 3 times a week measured after 20 days. More on the design: dose 7.5 mg/kg, route oral. The note with it: in vivo, 480 h. Type of data set: organism-based, DMS-53.
Data set [20] deals with Mus musculus. Put plainly: Toxicity in BALB/c nu/nu mouse xenografted with human DMS53 cells assessed as change in lung weight at 10 mg/kg, po administered for 3 times a week measured after 20 days. The class given is organism-based, DMS-53. More on the design: dose 10 mg/kg, route oral. To be noted: in vivo, 480 h. An outline of the steps:
as §4

In data set [21] the test system is Mus musculus. Put plainly: Toxicity in BALB/c nu/nu mouse xenografted with human DMS53 cells assessed as change in lungs histology at 6 mg/kg, iv administered for 5 days a week measured after 21 days by hematoxylin and eosin staining method. Type of data set: organism-based, DMS-53. Also on record: dose 6 mg/kg, route intravenous. The note with it: in vivo, 504 h. An outline of the steps: as §2

Data set [22] concerns Mus musculus. Put plainly: Toxicity in BALB/c nu/nu mouse xenografted with human DMS53 cells assessed as change in lungs histology at 3 mg/kg, iv administered for 5 days a week measured after 21 days by hematoxylin and eosin staining method. Type of data set: organism-based, DMS-53. More on the design: dose 3 mg/kg, route intravenous. The note with it: in vivo, 504 h. An outline of the steps:
as §2

Data set [23] relates to Mus musculus. Put plainly: Toxicity in BALB/c nu/nu mouse xenografted with human DMS53 cells assessed as vacuolation at 6 mg/kg, iv administered for 5 days a week measured after 21 days by hematoxylin and eosin staining method. The class given is organism-based, DMS-53. Also on record: dose 6 mg/kg, route intravenous. To be noted: in vivo, 504 h. Put shortly: as §5
The test system of data set [24] is Mus musculus. Put plainly: Toxicity in BALB/c nu/nu mouse xenografted with human DMS53 cells assessed as vacuolation at 3 mg/kg, iv administered for 5 days a week measured after 21 days by hematoxylin and eosin staining method. Type of data set: organism-based, DMS-53. Also on record: dose 3 mg/kg, route intravenous. To be noted: in vivo, 504 h. An outline of the steps:
as §5

With `CN(C(=S)NN=C(c1ccccn1)c1ccccn1)C1CCCCC1.Cl`, the Activity entry is listed as “Non-toxic” in [1]; “Toxic” in [2]; “Toxic” in [3]; “Non-toxic” in [4]; “Non-toxic” in [5]; “Non-toxic” in [6]. Further, the Activity entry in [7], in data set [8], in data set [9], in data set [10] and in data set [11] was “Non-toxic” in each case.

Consider `CCN(C)C(=S)NN=C(c1ccccn1)c1ccccn1.Cl`, for which the Activity entry is “Non-toxic” in data set [12]; “Non-toxic” in data set [13]; “Toxic” in data set [14]; “Toxic” in data set [15]; “Non-toxic” in [16]; “Toxic” in data set [17]. Also, the Activity result is listed as “Toxic” in data set [18]; “Non-toxic” in data set [19]; “Toxic” in data set [20]; “Non-toxic” in data set [21]; “Non-toxic” in [22]; “Toxic” in data set [23]. The Activity entry in data set [24] is given as “Non-toxic”.
